From ChEMBL document CHEMBL1148671, “Synthesis and antibacterial activity of C12 des-methyl ketolides” (2006) come the findings set out here.

Values after ≈ are worked out from the molar mass of the structure shown. Bounds are passed on as bounds.

Holding throughout (type): functional
The subject of experiment [1] is Streptococcus pneumoniae. Description: Antibacterial activity against erythromycin-resistant Streptococcus pneumoniae mef 5654 by broth microdilution method.
Experiment [2] has as its system Enterococcus faecalis. Description: Antibacterial activity against Enterococcus faecalis 29212 by broth microdilution method. The gist of the method:
(§1)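 In vitro activity was read as the minimum inhibitory concentration (MIC) by broth microdilution and reported in μg/mL. The S. pneumoniae panel included erythromycin-resistant strains carrying mef or erm genes. Telithromycin and clarithromycin were run as comparators in every assay.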

Experiment [3] relates to Streptococcus pneumoniae. The experiment is described as follows: Antibacterial activity against Streptococcus pneumoniae 49619 by broth microdilution method. The procedure, abridged: as §1
For experiment [4], the system named is Staphylococcus epidermidis. Description: Antibacterial activity against Staphylococcus epidermidis 14990 by broth microdilution method. The gist of the method:
as §1

Experiment [5] deals with Staphylococcus aureus. The experiment is described as follows: Antibacterial activity against Staphylococcus aureus 33591 by broth microdilution method. The gist of the method: as §1
Experiment [6] deals with Haemophilus influenzae. The experiment is described as follows: Antibacterial activity against Haemophilus influenzae 2762 by broth microdilution method. The procedure, abridged: as §1
For experiment [7], the system named is Streptococcus pneumoniae. The experiment is described as follows: Antibacterial activity against Streptococcus pneumoniae 297-749 by broth microdilution method. The procedure, abridged: as §1
Experiment [8] relates to Staphylococcus epidermidis. The experiment is described as follows: Antibacterial activity against Staphylococcus epidermidis f50654 by broth microdilution method. The gist of the method:
as §1

For experiment [9], the system named is Haemophilus influenzae. Description: Antibacterial activity against Haemophilus influenzae 49247 by broth microdilution method. The procedure, abridged: as §1
The subject of experiment [10] is Streptococcus pneumoniae. The experiment is described as follows: Antibacterial activity against erythromycin-resistant Streptococcus pneumoniae mef S 3427 by broth microdilution method.
Experiment [11] has as its system Streptococcus pneumoniae. The experiment is described as follows: Antibacterial activity against Streptococcus pneumoniae 280-962 by broth microdilution method. The gist of the method:
as §1

The subject of experiment [12] is Streptococcus pyogenes. The experiment is described as follows: Antibacterial activity against Streptococcus pyogenes 8668 by broth microdilution method. The procedure, abridged:
as §1

The test system of experiment [13] is Staphylococcus aureus. Description: Antibacterial activity against Staphylococcus aureus 29213 by broth microdilution method. The settings on record: ATCC29213. The gist of the method:
as §1

In experiment [14] the test system is Streptococcus pneumoniae. Description: Antibacterial activity against erythromycin-resistant Streptococcus pneumoniae erm 6849 by broth microdilution method.
The subject of experiment [15] is Enterococcus faecalis. The experiment is described as follows: Antibacterial activity against Enterococcus faecalis bc11148-2 by broth microdilution method. The procedure, abridged:
as §1

`CC[C@H]1OC(=O)[C@H](C)C(=O)[C@H](C)[C@@H](O[C@@H]2O[C@H](C)C[C@H](N(C)C)[C@H]2O)[C@](C)(OC)C[C@@H](C)C(=O)[C@H](C)[C@@H]2[C@@H]1OC(=O)N2CCCCn1cnc(-c2ccc(OC)nc2)c1`: the MIC in experiment [1] was 0.78 µg/mL (≈ 0.942 µM); in [2] it was at most 0.05 µg/mL; in [3], at most 0.05 µg/mL; in [4] it was 0.1 µg/mL (≈ 0.121 µM); in experiment [5], over 50 µg/mL; in experiment [6] it was 1.56 µg/mL (≈ 1.88 µM). Also, the MIC was at most 0.05 µg/mL in experiment [7]; 0.2 µg/mL (≈ 0.242 µM) in experiment [8]; 6.25 µg/mL (≈ 7.55 µM) in experiment [9]; 0.1 µg/mL (≈ 0.121 µM) in experiment [10]; at most 0.05 µg/mL in experiment [11]; at most 0.05 µg/mL in [12]. For the same compound, the MIC in experiment [13] came out at 0.2 µg/mL (≈ 0.242 µM); in experiment [14], 50 µg/mL (≈ 60.4 µM); in experiment [15] it was 6.25 µg/mL (≈ 7.55 µM).

Take `CC[C@H]1OC(=O)[C@H](C)C(=O)[C@H](C)[C@@H](O[C@@H]2O[C@H](C)C[C@H](N(C)C)[C@H]2O)[C@](C)(OC)C[C@@H](C)C(=O)[C@H](C)[C@@H]2[C@@H]1OC(=O)N2CCCC(C)(C)n1cnc(-c2cccnc2)c1`: the MIC was 1.56 µg/mL (≈ 1.89 µM) in [1]; 0.1 µg/mL (≈ 0.121 µM) in [2]; at most 0.05 µg/mL in [3]; 0.1 µg/mL (≈ 0.121 µM) in [4]; over 50 µg/mL in experiment [5]; 1.56 µg/mL (≈ 1.89 µM) in experiment [6]. Moreover, the MIC in experiment [7] was at most 0.05 µg/mL; in [8], 0.1 µg/mL (≈ 0.121 µM); in [9], 3.13 µg/mL (≈ 3.79 µM); in experiment [10], 0.2 µg/mL (≈ 0.242 µM); in [11], at most 0.05 µg/mL; in experiment [12] it was at most 0.05 µg/mL. The results for the MIC in [13], in [14] and in experiment [15] were 0.2 µg/mL (≈ 0.242 µM), 0.4 µg/mL (≈ 0.484 µM) and 1.56 µg/mL (≈ 1.89 µM), respectively.

In the case of `CC[C@H]1OC(=O)[C@H](C)C(=O)[C@H](C)[C@@H](O[C@@H]2O[C@H](C)C[C@H](N(C)C)[C@H]2O)[C@](C)(OC)C[C@@H](C)C(=O)[C@H](C)[C@@H]2[C@@H]1OC(=O)N2CCCCc1ccc(-c2cccnc2)s1`, the MIC is 0.4 µg/mL (≈ 0.491 µM) in experiment [1]; at most 0.05 µg/mL in experiment [2]; at most 0.05 µg/mL in experiment [3]; 0.2 µg/mL (≈ 0.246 µM) in experiment [4]; 50 µg/mL (≈ 61.4 µM) in experiment [5]; 3.13 µg/mL (≈ 3.84 µM) in [6]. In addition, the MIC in experiment [7] was at most 0.05 µg/mL; in [8] it was 0.1 µg/mL (≈ 0.123 µM); in experiment [9], 12.5 µg/mL (≈ 15.4 µM); in experiment [10] it was 0.1 µg/mL (≈ 0.123 µM); in [11], at most 0.05 µg/mL; in [12] it was at most 0.05 µg/mL. For the same compound, the MIC in experiment [13] came to 0.2 µg/mL (≈ 0.246 µM); in experiment [14] it was 6.25 µg/mL (≈ 7.68 µM); in experiment [15], 25 µg/mL (≈ 30.7 µM).

Turning to `CC[C@H]1OC(=O)[C@H](C)C(=O)[C@H](C)[C@@H](O[C@@H]2O[C@H](C)C[C@H](N(C)C)[C@H]2O)[C@](C)(OC)C[C@@H](C)C(=O)[C@H](C)[C@@H]2[C@@H]1OC(=O)N2CCCCc1cnc(-c2cccnc2)s1`, the MIC in [1] is 0.78 µg/mL (≈ 0.957 µM); in experiment [2], at most 0.05 µg/mL; in [3], at most 0.05 µg/mL; in experiment [4], 0.2 µg/mL (≈ 0.245 µM); in [5], over 50 µg/mL; in [6], 1.56 µg/mL (≈ 1.91 µM). The MIC in [7] is at most 0.05 µg/mL; in experiment [8], 0.1 µg/mL (≈ 0.123 µM); in experiment [9], 6.25 µg/mL (≈ 7.67 µM); in experiment [10], 0.1 µg/mL (≈ 0.123 µM); in experiment [11], at most 0.05 µg/mL; in [12] it was at most 0.05 µg/mL. Also, the MIC in [13] is 0.2 µg/mL (≈ 0.245 µM); in [14], 25 µg/mL (≈ 30.7 µM); in experiment [15] it was 3.13 µg/mL (≈ 3.84 µM).

On to `CC[C@H]1OC(=O)[C@H](C)C(=O)[C@H](C)[C@@H](O[C@@H]2O[C@H](C)C[C@H](N(C)C)[C@H]2O)[C@](C)(OC)C[C@@H](C)C(=O)[C@H](C)[C@@H]2[C@@H]1OC(=O)N2CCCCc1cnc2ccccc2c1`, for which the MIC in [1] is 0.2 µg/mL (≈ 0.256 µM); in experiment [2], 0.1 µg/mL (≈ 0.128 µM); in experiment [3], at most 0.05 µg/mL; in [4] it was 0.2 µg/mL (≈ 0.256 µM); in experiment [5], over 50 µg/mL; in experiment [6], 1.56 µg/mL (≈ 1.99 µM). For the same compound, the MIC in experiment [7] is at most 0.05 µg/mL; in [8] it was 0.4 µg/mL (≈ 0.512 µM); in [9] it was 6.25 µg/mL (≈ 7.99 µM); in experiment [10], 0.1 µg/mL (≈ 0.128 µM); in [11], at most 0.05 µg/mL; in [12], at most 0.05 µg/mL. The results for the MIC in experiment [13], in [14] and in experiment [15] were 0.4 µg/mL (≈ 0.512 µM), 0.4 µg/mL (≈ 0.512 µM) and 12.5 µg/mL (≈ 16 µM), respectively.
